Assay [1] relates to TMD8. As to the kind of experiment: Induction of apoptosis in human TMD8 cells assessed as increase in cleaved PARP level measured after 48 hrs by Western blot analysis. In kind it is functional, cell-based. Conditions: dose 0.15-3000 nM. In a few lines:
(§1)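 TMD8 or Mino cells (2 × 10^6 per well) exposed 48 h to 3000–0.15 nM (3-fold dilution) or 1% DMSO. Lysates BCA-normalised, 8–30 μg per lane on 4–20% Tris-glycine gels, transferred to nitrocellulose, probed with antibodies, HRP chemiluminescence detection and densitometry. Representative of two independent experiments.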

The test system of assay [2] is MINO. As to the kind of experiment: Induction of apoptosis in human MINO cells assessed as increase in cleaved PARP level measured after 48 hrs by Western blot analysis. In kind it is functional, cell-based. Conditions: dose 0.15-3000 nM. In a few lines:
as §1

Assay [3] deals with T1, Protein cereblon/Tyrosine-protein kinase BTK (Homo sapiens, UniProt Q06187+Q96SW2). Nature of the assay: PROTAC activity at BTK/CRBN protein protein interaction in human JeKo-1 cell assessed as Hook effect incubated at >333 nM for 17 hrs measured by Western blot analysis. Type of assay: cell-based. The essentials:
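Ramos or JeKo-1 cells (2 × 10^6 per well) were exposed for 17 h to 3000–0.15 nM PROTAC in 3-fold steps. Cells were lysed and analysed by western blot, with BTK normalised to β-actin. DC50 and Dmax come from the dose-response; DC50 is the mean ± SD of two independent experiments.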

Assay [4] relates to MINO. As to the kind of experiment: Induction of apoptosis in human MINO cells assessed as increase in cleaved caspase 3 level measured after 48 hrs by Western blot analysis. Type of assay: functional, cell-based. As to conditions: dose 0.15-3000 nM. The essentials: as §1
For assay [5], the system named is TMD8. Nature of the assay: Induction of apoptosis in human TMD8 cells assessed as downregulation in Mcl-1 level measured at 0.15 to 3000 nM after 48 hrs by Western blot analysis. Conditions: dose 0.15-3000 nM. Type of assay: functional, cell-based. In a few lines: as §1
In assay [6] the test system is MINO. Nature of the assay: Induction of apoptosis in human MINO cells assessed as downregulation in Mcl-1 level measured at 0.15 to 3000 nM after 48 hrs by Western blot analysis. Type of assay: functional, cell-based. As to conditions: dose 0.15-3000 nM. In a few lines:
as §1

Assay [7] deals with T2, Tyrosine-protein kinase BTK (Homo sapiens, UniProt Q06187). As to the kind of experiment: Degradation of BTK in human TMD8 cells by measuring protein level at 111 nM for 6 hrs using label free proteomic analysis. In kind it is cell-based. In a few lines:
(§2)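 TMD8 cells (2 × 10^6) given 111 nM or DMSO for 6 h in duplicate. Lysed in 5% SDS/50 mM TEAB pH 8.5. 200 μg protein reduced (10 mM DTT, 55 °C, 30 min), alkylated (50 mM iodoacetamide), S-Trap processed, then LC-MS/MS. Label-free matched-peptide quantitation against DMSO, human UniProt; Benjamini–Hochberg-corrected p-values.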

Assay [8] concerns the target Tyrosine-protein kinase SYK (Homo sapiens) (UniProt P43405). Nature of the assay: Degradation of SYK in human TMD8 cells by measuring protein level at 111 nM for 6 hrs using label free proteomic analysis. Type of assay: cell-based. In a few lines:
as §2

Assay [9] deals with TMD8. Nature of the assay: Induction of apoptosis in human TMD8 cells assessed as decrease in PARP level measured after 48 hrs by Western blot analysis. In kind it is functional, cell-based. Conditions: dose 0.15-3000 nM. The essentials: as §1
For assay [10], the target named is T2, Tyrosine-protein kinase BTK. Nature of the assay: Inhibition of BTK in HEK293 cells using NanoGlo substrate incubated for 2 hrs by NanoBRET assay. In kind it is cell-based.
The target of assay [11] is T1, Protein cereblon/Tyrosine-protein kinase BTK. Nature of the assay: PROTAC activity at BTK/CRBN protein protein interaction in human Ramos cell assessed as degradation of BTK incubated at 111 nM for 17 hrs in presence of -iberdomide at 20 uM measured by Western blot analysis.
Assay [12] is described as follows: Cytotoxicity against human MINO cells incubated for 48 hrs by celltitre glo 2.0 assay. In kind it is functional, cell-based.
For assay [13], the target named is Protein cereblon (Homo sapiens, UniProt Q96SW2). As to the kind of experiment: Inhibition of CRBN in HEK293 cells using NanoGlo substrate incubated for 2 hrs by NanoBRET assay. In kind it is cell-based.
Sequence of Protein cereblon (Q96SW2 whole entry): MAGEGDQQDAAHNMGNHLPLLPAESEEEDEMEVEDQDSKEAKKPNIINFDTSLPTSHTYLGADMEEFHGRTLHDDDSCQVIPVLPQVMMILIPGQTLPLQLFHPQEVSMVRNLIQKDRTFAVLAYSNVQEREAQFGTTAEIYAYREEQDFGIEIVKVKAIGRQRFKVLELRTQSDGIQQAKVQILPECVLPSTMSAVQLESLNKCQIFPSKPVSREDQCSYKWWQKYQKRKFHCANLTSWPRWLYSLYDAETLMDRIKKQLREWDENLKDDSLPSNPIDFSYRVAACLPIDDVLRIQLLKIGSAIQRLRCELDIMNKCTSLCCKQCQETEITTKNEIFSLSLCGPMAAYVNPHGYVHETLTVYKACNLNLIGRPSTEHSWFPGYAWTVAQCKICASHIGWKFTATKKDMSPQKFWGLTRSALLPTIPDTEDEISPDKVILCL
Assay [14] deals with T3, Zinc finger protein 280D (Homo sapiens) (UniProt Q6N043).
T3 sequence (whole entry): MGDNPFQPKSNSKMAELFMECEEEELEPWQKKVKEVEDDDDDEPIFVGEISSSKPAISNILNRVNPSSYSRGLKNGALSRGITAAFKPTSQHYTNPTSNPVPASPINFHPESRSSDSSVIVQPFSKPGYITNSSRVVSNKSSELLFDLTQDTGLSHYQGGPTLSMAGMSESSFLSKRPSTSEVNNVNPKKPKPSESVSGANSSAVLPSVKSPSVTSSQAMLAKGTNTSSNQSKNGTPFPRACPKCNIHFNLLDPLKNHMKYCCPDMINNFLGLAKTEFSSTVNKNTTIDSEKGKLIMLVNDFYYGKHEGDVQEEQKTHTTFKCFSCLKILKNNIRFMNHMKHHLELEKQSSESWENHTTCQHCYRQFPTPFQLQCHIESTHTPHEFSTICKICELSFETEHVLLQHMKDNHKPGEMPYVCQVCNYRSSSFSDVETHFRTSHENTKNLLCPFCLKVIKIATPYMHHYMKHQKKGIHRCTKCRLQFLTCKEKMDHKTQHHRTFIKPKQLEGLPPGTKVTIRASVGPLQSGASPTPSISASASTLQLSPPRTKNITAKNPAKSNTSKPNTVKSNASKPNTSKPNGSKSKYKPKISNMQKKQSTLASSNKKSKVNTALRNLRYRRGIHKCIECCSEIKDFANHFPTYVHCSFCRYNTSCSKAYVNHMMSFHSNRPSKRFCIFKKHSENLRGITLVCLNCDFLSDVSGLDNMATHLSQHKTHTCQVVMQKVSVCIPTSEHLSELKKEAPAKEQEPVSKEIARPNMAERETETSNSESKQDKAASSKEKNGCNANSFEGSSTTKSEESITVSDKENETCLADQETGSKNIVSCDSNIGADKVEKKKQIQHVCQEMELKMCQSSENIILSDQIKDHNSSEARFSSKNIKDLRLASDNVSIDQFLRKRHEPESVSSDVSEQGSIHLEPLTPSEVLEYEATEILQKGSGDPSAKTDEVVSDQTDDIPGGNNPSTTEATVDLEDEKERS
As to the kind of experiment: Degradation of […] in human TMD8 cells by measuring protein level at 111 nM for 6 hrs using label free proteomic analysis. In kind it is cell-based. In a few lines:
as §2

The target in assay [15] is T1, Protein cereblon/Tyrosine-protein kinase BTK. Nature of the assay: PROTAC activity at BTK/CRBN protein protein interaction in human Ramos cell assessed as degradation of BTK preincubated with proteasome inhibitor bortezomib for 2 hrs followed by compound addition at 111 nM for 4 hrs measured by Western blot analysis. Type of assay: cell-based. The essentials:
(§3)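 Ramos cells were pre-treated for 2 h with bortezomib (proteasome inhibitor) or MLN-4924 (NEDD8-activating enzyme inhibitor), then given 111 nM degrader for 4 h. BTK level was assessed by western blot.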

The target is the same in assay [16]. Nature of the assay: PROTAC activity at BTK/CRBN protein protein interaction in human Ramos cell assessed as degradation of BTK preincubated with neddylation inhibitor MLN-4924 for 2 hrs followed by compound addition at 111 nM for 4 hrs measured by Western blot analysis. In kind it is cell-based. The essentials: as §3
Assay [17] concerns MINO. Nature of the assay: Induction of apoptosis in human MINO cells assessed as downregulation in Bcl-2 level measured at 0.15 to 3000 nM after 48 hrs by Western blot analysis. Type of assay: functional, cell-based. Conditions: dose 0.15-3000 nM. In a few lines:
as §1

In assay [18] the test system is MINO. As to the kind of experiment: Induction of apoptosis in human MINO cells assessed as decrease in caspase 3 level measured after 48 hrs by Western blot analysis. Type of assay: functional, cell-based. Conditions: dose 0.15-3000 nM. In a few lines:
as §1

Molecules are shown by their SMILES. pIC50: −log10 of the molar value. Activity calls are given as the source filed them. The rule behind the calls is not given here.

T1 sequence (Q06187 2-659 limits assumed): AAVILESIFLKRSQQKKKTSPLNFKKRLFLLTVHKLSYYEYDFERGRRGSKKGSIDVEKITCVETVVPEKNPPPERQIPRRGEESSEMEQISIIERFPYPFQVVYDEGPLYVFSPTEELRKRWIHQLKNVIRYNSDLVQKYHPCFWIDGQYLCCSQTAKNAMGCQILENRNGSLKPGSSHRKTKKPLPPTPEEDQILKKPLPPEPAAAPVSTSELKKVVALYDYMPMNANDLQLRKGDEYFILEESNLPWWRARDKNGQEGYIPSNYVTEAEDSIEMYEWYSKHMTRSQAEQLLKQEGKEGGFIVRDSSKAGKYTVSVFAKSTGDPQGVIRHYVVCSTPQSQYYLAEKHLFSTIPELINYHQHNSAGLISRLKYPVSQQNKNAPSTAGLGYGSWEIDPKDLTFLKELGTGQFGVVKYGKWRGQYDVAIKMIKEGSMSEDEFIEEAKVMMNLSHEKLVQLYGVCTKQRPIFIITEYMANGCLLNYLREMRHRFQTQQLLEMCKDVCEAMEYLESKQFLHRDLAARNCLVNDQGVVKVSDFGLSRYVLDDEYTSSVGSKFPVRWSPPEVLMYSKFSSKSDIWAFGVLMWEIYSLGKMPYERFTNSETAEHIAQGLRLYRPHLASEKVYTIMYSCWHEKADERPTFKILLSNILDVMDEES
T1 sequence (Q96SW2 whole entry partner): as the sequence (Q96SW2 whole entry) above
T2 sequence (Q06187 whole entry): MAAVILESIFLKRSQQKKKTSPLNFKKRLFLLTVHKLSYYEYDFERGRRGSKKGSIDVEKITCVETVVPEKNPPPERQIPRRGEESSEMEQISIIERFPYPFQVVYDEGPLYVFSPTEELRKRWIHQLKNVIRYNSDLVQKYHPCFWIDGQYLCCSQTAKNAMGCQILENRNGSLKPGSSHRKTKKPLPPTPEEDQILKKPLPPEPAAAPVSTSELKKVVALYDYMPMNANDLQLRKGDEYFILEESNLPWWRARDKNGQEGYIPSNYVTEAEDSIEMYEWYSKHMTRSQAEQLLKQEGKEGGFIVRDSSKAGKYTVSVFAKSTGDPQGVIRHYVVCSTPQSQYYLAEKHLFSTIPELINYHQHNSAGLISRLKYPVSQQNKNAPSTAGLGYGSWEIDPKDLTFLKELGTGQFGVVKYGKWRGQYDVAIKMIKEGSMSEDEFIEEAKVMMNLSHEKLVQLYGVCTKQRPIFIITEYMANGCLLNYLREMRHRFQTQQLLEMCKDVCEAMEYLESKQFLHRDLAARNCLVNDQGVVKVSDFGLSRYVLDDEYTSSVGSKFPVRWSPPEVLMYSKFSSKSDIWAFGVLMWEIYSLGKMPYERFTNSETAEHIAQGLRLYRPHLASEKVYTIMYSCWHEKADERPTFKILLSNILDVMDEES

Consider `C[C@H]1CN(C(=O)CNc2cccc3c2C(=O)N(C2CCC(=O)NC2=O)C3=O)CCN1c1ccc(Nc2cc(-c3ccnc(N4CCn5c(cc6c5CC(C)(C)C6)C4=O)c3CO)cn(C)c2=O)nc1` (stereo partly specified), for which the outcome in assay [1], in [2], in assay [3], in assay [4], in assay [5] and in assay [6] was Active. Moreover, the result in [7], in assay [9], in assay [14], in [17] and in [18] was Active. In addition, the outcome in assay [8], in assay [11], in [15] and in [16] was inactive. For the same compound, the pIC50 in assay [10] is 7.01; in assay [12], 8.66; in assay [13] it was 6.97.
As for `C[C@H]1CN(C(=O)COc2cccc3c2C(=O)N(C2CCC(=O)NC2=O)C3=O)CCN1c1ccc(Nc2cc(-c3ccnc(N4CCn5c(cc6c5CC(C)(C)C6)C4=O)c3CO)cn(C)c2=O)nc1` (stereo partly specified), the outcome in assay [7] and in [14] was Active. In addition, the outcome in assay [8] was inactive.
